Experiment [1] concerns the target Urokinase-type plasminogen activator (Homo sapiens, UniProt P00749). Kind of experiment: Inhibition of urokinase-type plasminogen activator using Glt-Gly-Arg-AMC as substrate by spectrofluorometry.
The target of the next experiment is Plasminogen (Homo sapiens, UniProt P00747). Briefly: Inhibition of plasmin using tosyl-Gly-Pro-Lys-pNA as substrate by spectrophotometry.
The target in experiment [2] is Tissue-type plasminogen activator (Homo sapiens, UniProt P00750). Kind of experiment: Inhibition of tPA using CH3SO2-D-HHT-Gly-Arg-pNA as substrate by spectrophotometry.
Experiment [3] in a line: Inhibition of trypsin using tosyl-Gly-Pro-Lys-pNA as substrate by spectrophotometry.
The subject of the next experiment is U-87MG ATCC. Kind of experiment: Cytotoxicity against human U87 cells by lactate dehydrogenase assay. The class given is functional, cell-based. The essentials:
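Cytotoxicity was read as release of cytosolic LDH from dying cells, following the kit manufacturer's protocol.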

Experiment [4] is described as follows: Cytotoxicity against human U87 cells at 250 uM after 72 hrs by lactate dehydrogenase assay. The experiment is classed as functional, U-87MG ATCC. The essentials:
(§1)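 Cell death was scored as cytosolic LDH released into the medium, using the kit manufacturer's LDH protocol.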

Experiment [5] in a line: Cytotoxicity against human U87 cells at 250 uM after 24 hrs by lactate dehydrogenase assay. The class given is functional, U-87MG ATCC. The essentials: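 Human U87 glioma cells seeded at ten thousand per well and exposed to drug for 24–48 h at 37°C under 5% CO2. Cell death was read as cytosolic lactate dehydrogenase released from dying cells, assayed following the kit manufacturer's protocol.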

Experiment [6] is described as follows: Cytotoxicity against human U87 cells at 100 uM after 72 hrs by lactate dehydrogenase assay. The class given is functional, U-87MG ATCC. The conditions noted are these: in the assay text read “24 hrs” for “72 hrs”. The method in brief: as §1

Each structure is given as a SMILES string. The source made the active and inactive calls. No cut-off for these calls is given here.

Our source for the IC50 and Activity values is ChEMBL document CHEMBL2010781, “2-Amidino analogs of glycine-amiloride conjugates: inhibitors of urokinase-type plasminogen activator” (Bioorg Med Chem Lett, 2012).

In general, IC50 refers to the concentration that inhibits the measured activity by half. A lower IC50 goes with greater potency in that assay.

Chain of Tissue-type plasminogen activator (P00750 whole entry): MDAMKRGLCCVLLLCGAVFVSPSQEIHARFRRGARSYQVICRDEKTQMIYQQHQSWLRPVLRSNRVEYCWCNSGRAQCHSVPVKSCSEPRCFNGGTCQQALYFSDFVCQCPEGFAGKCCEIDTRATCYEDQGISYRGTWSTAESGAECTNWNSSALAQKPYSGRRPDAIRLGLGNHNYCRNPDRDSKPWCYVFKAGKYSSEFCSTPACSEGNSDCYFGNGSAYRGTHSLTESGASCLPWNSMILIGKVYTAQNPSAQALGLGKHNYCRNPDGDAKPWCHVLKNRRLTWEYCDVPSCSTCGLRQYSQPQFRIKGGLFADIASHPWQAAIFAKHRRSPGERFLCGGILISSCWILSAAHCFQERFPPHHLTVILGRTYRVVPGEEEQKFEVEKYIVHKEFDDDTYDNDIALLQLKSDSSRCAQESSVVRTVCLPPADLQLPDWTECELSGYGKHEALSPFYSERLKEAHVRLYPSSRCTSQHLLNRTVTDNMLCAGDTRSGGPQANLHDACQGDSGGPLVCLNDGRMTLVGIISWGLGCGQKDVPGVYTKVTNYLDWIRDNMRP
Chain of Plasminogen (P00747 97-580 limits assumed): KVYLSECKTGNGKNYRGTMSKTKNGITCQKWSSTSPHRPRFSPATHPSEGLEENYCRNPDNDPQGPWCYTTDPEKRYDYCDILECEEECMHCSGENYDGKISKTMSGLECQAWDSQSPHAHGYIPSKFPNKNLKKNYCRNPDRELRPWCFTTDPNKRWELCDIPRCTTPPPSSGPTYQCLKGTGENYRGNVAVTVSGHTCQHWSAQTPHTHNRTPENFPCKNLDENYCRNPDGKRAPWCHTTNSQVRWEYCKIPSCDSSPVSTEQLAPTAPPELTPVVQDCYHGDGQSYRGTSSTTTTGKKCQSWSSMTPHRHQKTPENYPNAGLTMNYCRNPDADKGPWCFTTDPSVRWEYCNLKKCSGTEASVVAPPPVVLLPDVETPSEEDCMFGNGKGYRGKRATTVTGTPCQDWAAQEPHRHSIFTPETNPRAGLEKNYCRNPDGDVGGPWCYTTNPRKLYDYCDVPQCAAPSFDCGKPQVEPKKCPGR
Chain of Plasminogen (P00747 581-810 limits assumed): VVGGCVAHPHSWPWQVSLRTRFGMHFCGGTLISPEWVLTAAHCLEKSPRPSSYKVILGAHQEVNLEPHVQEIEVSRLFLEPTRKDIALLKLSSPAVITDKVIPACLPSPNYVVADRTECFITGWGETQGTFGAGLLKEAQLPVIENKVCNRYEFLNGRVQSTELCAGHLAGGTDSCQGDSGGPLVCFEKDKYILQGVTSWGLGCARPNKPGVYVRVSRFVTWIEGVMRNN

Consider `N=C(NO)c1nc(Cl)c(NCC(=O)OCc2ccccc2)nc1N`, for which the IC50 is 74 µM in experiment [1], more than 250 µM against Plasminogen and 200 µM in experiment [2].

Consider `NC(=O)c1nc(Cl)c(NCC(=O)OCc2ccccc2)nc1N`, for which the IC50 in experiment [1] is 69 µM; in experiment [2] it was more than 250 µM; in experiment [3], more than 250 µM.

For `N=C(N)NC(=O)c1nc(Cl)c(NCC(=O)O)nc1N`, the IC50 was 17 µM in experiment [1], more than 250 µM on Plasminogen, more than 250 µM in experiment [2] and more than 250 µM in experiment [3]. For the same compound, in the experiment with U-87MG ATCC, the outcome was inactive.

Turning to `N=C(N)c1nc(Cl)c(NCC(=O)OCc2ccccc2)nc1N`, the IC50 was 4 µM in experiment [1], more than 250 µM against Plasminogen, 200 µM in experiment [2] and more than 250 µM in experiment [3]. In experiment [4], this compound displayed an Activity of 50%.

For `N/C(=N\O)c1nc(Cl)c(NCC(=O)OCc2ccccc2)nc1N`, the outcome with U-87MG ATCC was inactive. The compound further registered an IC50 in experiment [3] of more than 250 µM.

In the case of `N=C(NO)c1ncc(NCC(=O)O)nc1N`, the IC50 is 279 µM in experiment [1] and more than 250 µM in experiment [2].

As to `N=C(N)c1ncc(NCC(=O)O)nc1N`, the IC50 was 212 µM in experiment [1], more than 250 µM at Plasminogen, more than 250 µM in experiment [2] and more than 250 µM in experiment [3]. Moreover, in the experiment on U-87MG ATCC, the outcome was inactive.

Consider `N=C(N)c1nc(Cl)c(NCC(=O)O)nc1N`, for which the IC50 was 237 µM in experiment [1], more than 250 µM in experiment [2] and more than 250 µM in experiment [3]. Also, the result with U-87MG ATCC was inactive.

As for `N/C(=N\O)c1ncc(NCC(=O)O)nc1N`, the result in the experiment with U-87MG ATCC was inactive. Besides, the concentration for half-maximal inhibition (IC50) in experiment [3] is more than 250 µM.

On to `N/C(=N\O)c1nc(Cl)c(NCC(=O)O)nc1N`, for which, in the experiment with U-87MG ATCC, the outcome was inactive. In experiment [3], the 50% inhibitory concentration (IC50) is more than 250 µM.

Turning to `N=C(N)NC(=O)c1nc(Cl)c(N)nc1N` [AMILORIDE], the IC50 against Plasminogen is more than 250 µM; in experiment [2] it was 220 µM; in experiment [3] it was more than 250 µM. The Activity in experiment [5] worked out at 50%.

In the case of `NC(N)=NC(=O)c1nc(Cl)c(NCC(=O)OCc2ccccc2)nc1N`, the IC50 in experiment [1] was 3 µM; against Plasminogen, more than 250 µM; in experiment [2] it was more than 190 µM; in experiment [3], more than 250 µM. The compound also returned an Activity in experiment [6] of 50%.

On to `NC(N)=NC(=O)c1ncc(NCC(=O)O)nc1N`, for which the IC50 in experiment [1] is 47 µM; on Plasminogen it was more than 250 µM; in experiment [2] it was more than 250 µM; in experiment [3], more than 250 µM. In addition, in the experiment with U-87MG ATCC, the result was inactive.

Regarding `N=C(NO)c1nc(Cl)c(NCC(=O)O)nc1N`, the results for the IC50 (in experiment [1]; against Plasminogen; in experiment [2]) were 231 µM, more than 250 µM and more than 250 µM, respectively.
